Data as given in ChEMBL document CHEMBL1141077, “Synthesis and structure-activity relationship of a novel series of aminoalkylindoles with potential for imaging the neuronal cannabinoid receptor by positron emission tomography” (J Med Chem, 2005).

Target: Cannabinoid receptor 1 (Rattus norvegicus, UniProt P20272)
Assay: In vitro binding affinity against rat cannabinoid receptor 1 using 0.5 nM [3H]CP-55940
Method in brief: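 Competition binding on membranes from frozen Sprague-Dawley rat cerebellum (0.6 mg tissue per tube) in pH 7.4 buffer: 50 mM Tris-HCl, 3 mM MgCl2, 1 mM EDTA, 0.5% fat-free BSA. Incubated 1 h at 30 °C with serial ligand dilutions. Nonspecific binding determined with excess unlabelled CP-55940. GF/C filtration, scintillation counting, quadruplicate. Ki from IC50 via Cheng-Prusoff, Kd 0.5 nM.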

Cannabinoid receptor 1, sequence (P20272 whole entry): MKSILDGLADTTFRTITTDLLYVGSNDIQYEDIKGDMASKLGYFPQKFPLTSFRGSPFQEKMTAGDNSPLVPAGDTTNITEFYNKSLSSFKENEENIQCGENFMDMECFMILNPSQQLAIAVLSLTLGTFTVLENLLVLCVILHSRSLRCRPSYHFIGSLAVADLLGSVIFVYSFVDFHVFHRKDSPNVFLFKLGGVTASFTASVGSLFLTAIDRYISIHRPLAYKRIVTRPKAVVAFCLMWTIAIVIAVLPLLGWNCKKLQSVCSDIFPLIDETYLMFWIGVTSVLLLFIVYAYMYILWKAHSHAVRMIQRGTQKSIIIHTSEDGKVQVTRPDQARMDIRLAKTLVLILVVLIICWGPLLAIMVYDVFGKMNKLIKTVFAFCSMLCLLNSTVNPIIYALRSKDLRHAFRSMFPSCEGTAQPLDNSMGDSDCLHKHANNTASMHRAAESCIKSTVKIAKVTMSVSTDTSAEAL

| Structure (SMILES) | Ki [nM] |
| --- | --- |
| CN1CCCCC1Cn1cc(C(=O)c2ccc(F)c3ccccc23)c2ccccc21 (stereo not given) | 0.7 |
| CN1CCCCC1Cn1nc(C(=O)c2cccc3ccccc23)c2ccccc21 (stereo not given) | 1.4 |
| CN1CCCCC1Cn1cc(C(=O)c2cccc3cc(O)ccc23)c2ccccc21 (stereo not given) | 4 |
| CN1CCCCC1Cn1cc(C(=O)c2ccc(C#N)c3ccccc23)c2ccccc21 (stereo not given) | 1.1 |
| CN1CCCCC1Cn1cc(C(=O)c2ccc(Br)c3ccccc23)c2ccccc21 (stereo not given) | 1.7 |
| COc1ccc(C(=O)c2cn(CC3CCCCN3C)c3ccccc23)c2ccccc12 (stereo not given) | 2.3 |
| CN1CCCCC1Cn1cc(C(=O)c2ccc([N+](=O)[O-])c3ccccc23)c2ccccc21 (stereo not given) | 12.4 |
| CN1CCCCC1Cn1cc(C(=O)Nc2cccc3ccccc23)c2ccccc21 (stereo not given) | 100 |
| CN1CCCCC1Cn1cc(C(=O)N2CCCC3CCCCC32)c2ccccc21 (stereo not given) | 12 |
| CN1CCCCC1Cn1cc(C(=O)c2ccc(CCO)c3ccccc23)c2ccccc21 (stereo not given) | 1.3 |
| CN1CCCCC1Cn1cc(C(=O)c2ccccc2I)c2ccccc21 (stereo not given) | 1.2 |
| Cc1ccc(C(=O)c2cn(CC3CCCCN3C)c3ccccc23)c2ccccc12 (stereo not given) | 1.1 |
| CN1CCCCC1Cn1cc(C(=O)c2ccc(O)c3ccccc23)c2ccccc21 (stereo not given) | 2.2 |
| Cc1ccc2ccccc2c1C(=O)c1cn(CC2CCCCN2C)c2ccccc12 (stereo not given) | 7.8 |
| CN1CCCCC1Cn1cc(C(=O)c2cccc3ccccc23)c2ccccc21 (stereo not given) | 0.9 |
